Results reported in PMC4220649 (Blood Cancer Journal, 2014).
Several values for one entry are separate records, joined by “and”; a condition that tells them apart may be missing. Equal entries are not always repeated. Entries after “also recorded” stand apart in the source; their conditions may differ.

Columns and labels:
[1] = test system: patients with relapsed or refractory light-chain amyloidosis; conditions: weekly oral ixazomib; cited from earlier work
[2] = test system: relapsed/refractory lymphoma; assay: Disease response by International Working Group criteria for lymphoma; format: in vivo, human; conditions: for Duration of response: follicular lymphoma patient
Outline: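 CT and PET were done at screening, with repeat PET at end of cycles 2 and 4 if positive. Response was assessed at end of cycle 2, every 2 cycles to cycle 12, then every 4 cycles. Evaluable patients had measurable baseline disease and ⩾1 post-baseline assessment.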

[3] = Plasma pharmacokinetics of ixazomib after IV bolus; format: in vivo, human; conditions: for DN AUC0–168 h: dose normalized; for DN AUC0–168 h / C0 / half-life / AUC0–168 h: plasma
[4] = test system: patients with relapsed or refractory MM; conditions: cited from earlier work
[5] = weekly oral ixazomib, relapsed or refractory MM, after multiple dosing; cited from earlier work
[6] = test system: patients with relapsed or refractory MM; conditions: twice-weekly oral ixazomib; cited from earlier work
[7] = Urine pharmacokinetics of ixazomib; format: in vivo, human
[8] = day 15, IV 1.4 mg/m^2, n=4, geometric mean (%CV)
[9] = day 15, IV 3.11 mg/m^2, n=2, individual values
[10] = day 1, IV 1.4 mg/m^2, n=4, geometric mean (%CV)
[11] = day 1, IV 1.76 mg/m^2, n=6, geometric mean (%CV)
[12] = day 1, IV 2.34 mg/m^2, n=7, geometric mean (%CV)
[13] = day 1, IV 3.11 mg/m^2, n=5, geometric mean (%CV)
[14] = day 15, IV 0.5 mg/m^2, n=1, individual value
[15] = day 15, IV 1 mg/m^2, n=1, individual value
[16] = day 15, IV 2.34 mg/m^2, n=7, geometric mean (%CV)

In the case of `CC(C)C[C@H](NC(=O)CNC(=O)c1cc(Cl)ccc1Cl)B(O)O` [ixazomib], the “Rate of all-cause rash/maculopapular rash” value [1] is given as 18%, the “Patients achieving responses (CR or PR)” value ([2]; 26 evaluable patients) is given as “five” and the Duration of response ([2]; 1.4 mg/m^2) is given as 24.1 months. For the same compound, the Duration of response ([2]; 2.34 mg/m^2) was 2 months, the “Responders among follicular lymphoma patients” value ([2]; one complete and three partial responses) was 4/11 and 4 of 11 and the “Responders among peripheral T-cell lymphoma patients” value ([2]; partial response) was 1/4. The “Median duration of stable disease” value ([2]; six patients, range 1.7–5.4) was 3.6 months, the “Dose proportionality of plasma exposure” value ([3]; 0.5–3.11 mg/m^2) was “increased dose proportionally; also recorded: dose-proportionality of ixazomib exposure” and the “Accumulation of ixazomib between day 1 and day 15 doses” value ([3]; AUC0–168 h, Figure 1d) was “approximately twofold”. The Accumulation ratio [3, 8] was 2.17 (7), the Accumulation ratio ([3]; day 15, IV 2.34 mg/m^2, n=6, geometric mean (%CV)) was 2.27 (15) and the Accumulation ratio [3, 9] was 2.02 and 2.21. The “DN AUC0–168 h” value [3, 10] was 221 (41) hr/ng/ml/mg, the “DN AUC0–168 h” value [3, 11] was 259 (49) hr/ng/ml/mg and the “DN AUC0–168 h” value [3, 12] was 257 (50) hr/ng/ml/mg. The “DN AUC0–168 h” value [3, 13] was 278 (46) hr/ng/ml/mg, the “DN AUC0–168 h” value [3, 14] was 151 h/ng/mL/mg and the “DN AUC0–168 h” value [3, 15] was 385 h/ng/mL/mg. The “DN AUC0–168 h” value [3, 8] was 481 (34) hr/ng/ml/mg, the “DN AUC0–168 h” value [3, 16] was 500 (55) hr/ng/ml/mg and the C0 ([3]; human, iv, 0.25 mg/m2, C0, plasma, day 1, IV 0.25 mg/m^2, n=1, individual value) was 59.4 ng/mL. For the same compound, the C0 ([3]; human, iv, 1 mg/m2, C0, plasma, day 15, IV 1 mg/m^2, n=1, individual value) was 383 ng/mL, the C0 ([3]; human, iv, 1.4 mg/m2, C0, plasma, day 1, IV 1.4 mg/m^2, n=4, geometric mean (%CV)) was 714 ng/mL and the C0 ([3]; human, iv, 1.4 mg/m2, C0, plasma, day 15, IV 1.4 mg/m^2, n=4, geometric mean (%CV)) was 497 ng/mL. It also gave a half-life ([3]; human, iv, 1.4 mg/m2, t½, terminal disposition phase half-life, day 15, IV 1.4 mg/m^2, n=4, geometric mean (%CV)) of 8.71 days, a C0 ([3]; human, iv, 1.76 mg/m2, C0, plasma, day 1, IV 1.76 mg/m^2, n=7, geometric mean (%CV)) of 542 ng/mL and a C0 ([3]; human, iv, 1.76 mg/m2, C0, plasma, day 15, IV 1.76 mg/m^2, n=3, geometric mean (%CV)) of 499 ng/mL. It also gave a half-life ([3]; human, iv, 1.76 mg/m2, t½, terminal disposition phase half-life, day 15, IV 1.76 mg/m^2, n=3, geometric mean (%CV)) of 6.08 days, a C0 ([3]; human, iv, 2.34 mg/m2, C0, plasma, day 15, IV 2.34 mg/m^2, n=7, geometric mean (%CV)) of 803 ng/mL and a half-life ([3]; human, iv, 2.34 mg/m2, t½, terminal disposition phase half-life, day 15, IV 2.34 mg/m^2, n=7, geometric mean (%CV)) of 4.5 days. It also gave a C0 ([3]; human, iv, 3.11 mg/m2, C0, plasma, day 1, IV 3.11 mg/m^2, n=5, geometric mean (%CV)) of 961 ng/mL, a C0 ([3]; human, iv, 3.11 mg/m2, C0, plasma, day 15, IV 3.11 mg/m^2, n=2, individual values) of 1110 ng/mL and a half-life ([3]; human, iv, 3.11 mg/m2, t½, terminal disposition phase half-life, day 15, IV 3.11 mg/m^2, n=2, individual values) of 4.08 days. The half-life ([3]; human, iv, Terminal half-life, after multiple dosing, weekly IV) was 4 to 12 days, the “Rapid initial disposition phase over by” value ([3]; multi-phasic disposition after IV administration) was ≤ 4 h and the “AUC0–168 h” value [3, 10] was 637 (30) hr/ng/ml. The “AUC0–168 h” value [3, 11] was 821 (48) hr/ng/ml, the “AUC0–168 h” value [3, 12] was 1060 (37) hr/ng/ml and the “AUC0–168 h” value [3, 13] was 1680 (39) hr/ng/ml. The “AUC0–168 h” value [3, 14] was 175 h/ng/mL, the “AUC0–168 h” value [3, 15] was 732 h/ng/mL and the “AUC0–168 h” value [3, 8] was 1390 (24) hr/ng/ ml. For the same compound, the “AUC0–168 h” value [3, 16] was 2110 (41) hr/ng/ ml, the “AUC0–168 h” value [3, 9] was 2090 h/ng/mL and 3080 h/ng/mL and the C0 [3, 9] was 1280 ng/mL. For the same compound, the “Any-grade drug-related PN, patients” value ([4]; weekly oral ixazomib in MM) was 20%, the “Drug-related grade 3 PN, patients” value ([4]; weekly oral ixazomib in MM) was 2% and the “Rate of drug-related AEs in the Skin and subcutaneous tissue disorders System Organ Class” value ([4]; weekly oral ixazomib, relapsed or refractory MM) was 22%. For the same compound, the Terminal half-life [5] was 4 to 12 days, the “Rate of drug-related rash” value [6] was 28% and the “Rate of drug-related skin and subcutaneous tissue disorders” value [6] was 40%. The “Fraction of ixazomib excreted unchanged in urine” value ([7]; 25 patients, days 1 and 15, 0 to 4 h) was < 1 % of the administered dose and the CL renal ([7]; human, urine, intravenous) was < 8.5 mL/min.
